pIC50: −log10 of the molar value.
Assays:
[1] = tested on: WiDr; test: In vitro inhibition of WiDr colon cancer cell line; type: functional, cell-based; conditions: Homo sapiens
Summary of the method: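 Cells plated at 50 000 per well in 96-well trays. Drugs dissolved in DMSO as stock, then diluted in buffer and added to wells. IC50 was calculated from concentration–survival curves over a concentration range giving 0–100% survival.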

[2] = tested on: A2780; test: In vitro inhibition of 2780/S ovarian cancer cell line; type: functional, cell-based; conditions: Homo sapiens
Summary of the method: (§1)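 Cell growth inhibition: cells plated at 50 000/well; drugs dissolved in DMSO as stock and diluted in buffer before addition. IC50 taken from concentration-survival curves over a range of concentrations giving 0-100% survival.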

[3] = tested on: A2780; test: In vitro inhibition of 2780/DOX ovarian cancer cell line; type: functional, cell-based; conditions: Homo sapiens; summary of the method: as §1
[4] = tested on: 2008/S; test: In vitro inhibition of 2008/S ovarian cancer cell line; NA= Not achievable; type: functional, cell-based, Homo sapiens; summary of the method: as §1
[5] = tested on: RPMI-8226; test: In vitro inhibition of […] myeloma cancer cell line; type: functional, cell-based; conditions: Homo sapiens; summary of the method: as §1
[6] = tested on: 2008/R; test: In vitro inhibition of 2008/R ovarian cancer cell line; NA= Not achievable; type: functional, cell-based, Homo sapiens; summary of the method: as §1
[7] = tested on: SW480; test: In vitro inhibition of SW480 colon cancer cell line; type: functional, cell-based; conditions: Homo sapiens; summary of the method: as §1
[8] = tested on: Ovarian carcinoma cell; test: Inhibitory activity against ovarian cancer cell line; NA= Not achievable; type: functional, cell-based, Homo sapiens
Summary of the method: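 Fresh human tumor chemosensitivity assay: ovarian cancers removed surgically from patients, minced, and plated on soft agar as a single-cell suspension.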

[9] = tested on: 2008/S; test: In vitro inhibition of 2008/S ovarian cancer cell line; type: functional, cell-based; conditions: Homo sapiens; summary of the method: as §1
[10] = tested on: 2008/R; test: In vitro inhibition of 2008/R ovarian cancer cell line; type: functional, cell-based; conditions: Homo sapiens; summary of the method: as §1
[11] = tested on: RPMI-8226; test: Dose-Response relationship for DNA single-strand cleavage with the compound in human 8226 multiple myeloma cells at a concentration of 0.1 ug/mL x1 hr.; type: functional
[12] = tested on: RPMI-8226; test: Dose-Response relationship for DNA single-strand cleavage with the compound in human 8226 multiple myeloma cells at a concentration of 10 ug/mL x1 hr; type: functional
[13] = tested on: RPMI-8226; test: Dose-Response relationship for DNA single-strand cleavage with the compound in human 8226 multiple myeloma cells at a concentration of 1.0 ug/mL x1 hr; type: functional

Work on CC(=O)OC1CCn2c1nc1c2C(=O)C(C)=C(N(C)C)C1=O (configuration not stated) yielded a pIC50 [1] of 5.00.

CC(=O)OC1CCn2c1nc1c2C(=O)C(C)=C(NC(=O)CCl)C1=N (configuration not stated) showed a pIC50 [1] of 6.55.

With CC(=O)OC1CCn2c1nc1c2C(=O)C(C)=CC1=O (configuration not stated) the pIC50 [1] was 6.52.

CC1=CC(=O)c2nc3n(c2C1=O)CCC3OC(N)=O (configuration not stated) was tested, and the pIC50 [1] was 5.00.

For CC(=O)NC1=C(C)C(=O)c2c(nc3n2CCC3OC(C)=O)C1=N (configuration not stated), the pIC50 [1] was 6.82.

In the case of CC(=O)NC1=C(C)C(=O)c2c(nc3n2CCC3)C1=O, the pIC50 [1] was 6.30.

Work on CC1=C(N2CC2)C(=O)c2nc3n(c2C1=O)CCC3 yielded a pIC50 [1] of 7.82.

For CC1=C(N2CC2)C(=O)c2nc3n(c2C1=O)CCC3OC(N)=O (configuration not stated), the pIC50 [2] was 7.00, the pIC50 [3] was 6.70 and the IC50 [4] was “Not Active”. For the same compound, the pIC50 [5] was 6.85, the IC50 [6] was “Not Active” and the pIC50 [1] was 7.00. It also gave a pIC50 [7] of 7.72.

With CC(=O)NC1=C(C)C(=O)c2c(nc3n2CCC3)C1=N the pIC50 [1] was 5.00.

In the case of CC(=O)NC1=C(C)C(=O)c2c(nc3n2CCC3OC(C)=O)C1=O (configuration not stated), the pIC50 [1] was 5.22.

With CC(=O)NC1=C(C)C(=O)c2c(nc3n2CCC3OC(N)=O)C1=O (configuration not stated) the pIC50 [1] was 4.80.

In the case of CC1=C(N(C)C)C(=O)c2nc3n(c2C1=O)CCC3OC(N)=O (configuration not stated), the pIC50 [1] was 4.89.

In the case of CC1=C(N(C)C)C(=O)c2nc3n(c2C1=O)CCC3, the pIC50 [1] was 4.89.

For CC(=O)OC1CCn2c1nc1c2C(=O)C(C)=C(N2CC2)C1=O (configuration not stated), the pIC50 [2] was 9.22, the IC50 [8] was “Not Active” and the pIC50 [9] was 8.15. It also gave a pIC50 [3] of 7.80, a pIC50 [10] of 8.15 and a Cleavage [11] of 59. The Cleavage [12] was 469, the Cleavage [13] was 321 and the pIC50 [5] was 7.00. For the same compound, the pIC50 [1] was 8.00 and the pIC50 [7] was 8.05.

With CO[C@@]12[C@H](COC(N)=O)C3=C(C(=O)C(C)=C(N)C3=O)N1C[C@@H]1N[C@@H]12 [MITOMYCIN] the pIC50 [2] was 7.00, the pIC50 [3] was 6.70 and the IC50 [4] was “Not Active”. For the same compound, the pIC50 [5] was 6.70, the IC50 [6] was “Not Active” and the pIC50 [1] was 8.00. It also gave a pIC50 [7] of 8.15.

From ChEMBL document CHEMBL1125763, “Structure-activity studies of antitumor agents based on pyrrolo[1,2-a]benzimidazoles: new reductive alkylating DNA cleaving agents” (J Med Chem, 1991)
